This experiment has as its system HepG2. Description: Antiproliferative activity against human HepG2 cells after 24 hrs by MTT assay. It counts as functional, cell-based. Conditions: HepG2, 24 h. A digest of the protocol:
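Seeded at 1 × 10⁴ cells per well, incubated 24 h before treatment. MTT (20 µL of 5 mg/mL in PBS) added per well and incubated until purple precipitate appeared. Medium removed, precipitate dissolved in 150 µL DMSO, shaken 10 min, absorbance read at 570 nm. Growth expressed as percentage of untreated control.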

Usually IC50 stands for the concentration that gives 50% inhibition. Lower therefore signals greater potency in that assay.

Structures are written as SMILES.

Consider `COc1ccc(C(=O)/C=C/c2cn(Cc3ccccc3C(F)(F)F)c3ccccc23)c2c1C=CC(C)(C)O2`, for which the IC50 is more than 10000 nM.
Regarding `CCn1ccc2cccc(/C=C/C(=O)c3ccc(OC)c4c3OC(C)(C)C=C4)c21`, the half-maximal inhibitory concentration (IC50) is more than 10000 nM.
Turning to `COc1ccc(C(=O)/C=C/c2cn(CCN3CCOCC3)c3ccccc23)c2c1C=CC(C)(C)O2`, the midpoint of inhibition, the IC50, lay at 3230 nM.
For `COc1ccc(C(=O)/C=C/c2ccc3[nH]ccc3c2)c2c1C=CC(C)(C)O2`, the IC50 was determined as 1060 nM.
Next, `COc1ccc(C(=O)/C=C/c2ccc3cc[nH]c3c2)c2c1C=CC(C)(C)O2`: 4950 nM; `COc1ccc(C(=O)/C=C/c2cccc3ccn(Cc4cccc(Br)c4)c23)c2c1C=CC(C)(C)O2`: more than 10000 nM.
The compound `CC(C)c1ccc(S(=O)(=O)Oc2ccc(C(=O)/C=C/c3ccc4c(ccn4C)c3)c3c2C=CC(C)(C)O3)cc1` displayed an IC50 of 1870 nM.
In the case of `COc1ccc(C(=O)/C=C/c2cccc3c2ccn3Cc2cccc(Br)c2)c2c1C=CC(C)(C)O2`, the IC50 was more than 10000 nM.
In turn, `COc1ccc(C(=O)/C=C/c2cccc3ccn(C)c23)c2c1C=CC(C)(C)O2` gave an IC50 of more than 10000 nM.
The result for `CCCCCOc1ccc(C(=O)/C=C/c2ccc3c(ccn3C)c2)c2c1C=CC(C)(C)O2` reads 670 nM.
`Cn1ccc2cc(/C=C/C(=O)c3ccc(OS(=O)(=O)c4ccc(Br)cc4C(F)(F)F)c4c3OC(C)(C)C=C4)ccc21`: the IC50 is 620 nM.
The result for `Cn1ccc2cc(/C=C/C(=O)c3ccc(OS(=O)(=O)c4cccc(C(F)(F)F)c4)c4c3OC(C)(C)C=C4)ccc21` reads 1550 nM; that for `COc1ccc(C(=O)/C=C/c2cccc3cc[nH]c23)c2c1C=CC(C)(C)O2`, 7620 nM.
Next, `CCn1ccc2ccc(/C=C/C(=O)c3ccc(OC)c4c3OC(C)(C)C=C4)cc21`: more than 10000 nM; `COc1ccc(C(=O)/C=C/c2cccc3c2ccn3Cc2cccc(Cl)c2)c2c1C=CC(C)(C)O2`: more than 10000 nM; `COc1ccc(C(=O)/C=C/c2ccc3ccn(Cc4cccc(Cl)c4)c3c2)c2c1C=CC(C)(C)O2`: more than 10000 nM.
`COc1ccc(C(=O)/C=C/c2ccc3ccn(Cc4cccc(F)c4)c3c2)c2c1C=CC(C)(C)O2` gave an IC50 of more than 10000 nM.
For `COc1ccc(C(=O)/C=C/c2ccc3c(ccn3CCN3CCCCC3)c2)c2c1C=CC(C)(C)O2`, the IC50 is 4450 nM.
The result for `COc1ccc(C(=O)/C=C/c2cn(Cc3ccccc3F)c3ccccc23)c2c1C=CC(C)(C)O2` reads 2750 nM.
On to `CCn1cc(/C=C/C(=O)c2ccc(OC)c3c2OC(C)(C)C=C3)c2ccccc21`, for which half-maximal inhibition (IC50) required 3010 nM.
Compound `COc1ccc(C(=O)/C=C/c2cn(Cc3cccc(C(F)(F)F)c3)c3ccccc23)c2c1C=CC(C)(C)O2` yielded an IC50 of 2180 nM.
The compound `COc1ccc(C(=O)/C=C/c2cn(CC=C(C)C)c3ccccc23)c2c1C=CC(C)(C)O2` gave an IC50 of 2810 nM.
Compound `CCOc1ccc(C(=O)/C=C/c2ccc3c(ccn3C)c2)c2c1C=CC(C)(C)O2` displayed a 50% inhibitory concentration (IC50) of 750 nM.
The compound `COc1ccc(C(=O)/C=C/c2cccc3ccn(Cc4cccc(Cl)c4)c23)c2c1C=CC(C)(C)O2` gave an IC50 of more than 10000 nM.
The compound `COc1ccc(C(=O)/C=C/c2cn(Cc3ccc(C(F)(F)F)cc3)c3ccccc23)c2c1C=CC(C)(C)O2` came in with an IC50 of 3460 nM.
The result for `COc1ccc(C(=O)/C=C/c2cn(Cc3ccccc3)c3ccccc23)c2c1C=CC(C)(C)O2` reads 1780 nM; that for `COc1cc([N+](=O)[O-])ccc1S(=O)(=O)Oc1ccc(C(=O)/C=C/c2ccc3c(ccn3C)c2)c2c1C=CC(C)(C)O2`, 570 nM.
For the compound `Cn1ccc2cc(/C=C/C(=O)c3ccc(OS(=O)(=O)c4cc(F)cc(F)c4)c4c3OC(C)(C)C=C4)ccc21`, the IC50 worked out at 690 nM.
Next, `Cn1ccc2cc(/C=C/C(=O)c3ccc(OS(=O)(=O)c4c(F)c(F)c(F)c(F)c4F)c4c3OC(C)(C)C=C4)ccc21`: 1530 nM; `COc1ccc(C(=O)/C=C/c2cn(Cc3cccc(Cl)c3)c3ccccc23)c2c1C=CC(C)(C)O2`: 2130 nM.
`COc1ccc(C(=O)/C=C/c2cccc3[nH]ccc23)c2c1C=CC(C)(C)O2`: the IC50 turned out to be 8380 nM. Compared with the last compound, the IC50 is about 3.9-fold higher.
The result for `COc1ccc(C(=O)/C=C/c2cn(Cc3cccc(Br)c3)c3ccccc23)c2c1C=CC(C)(C)O2` reads 1380 nM; that for `CCCCOc1ccc(C(=O)/C=C/c2ccc3c(ccn3C)c2)c2c1C=CC(C)(C)O2`, 630 nM; that for `COc1ccc(C(=O)/C=C/c2cn(Cc3cccc(F)c3)c3ccccc23)c2c1C=CC(C)(C)O2`, 3090 nM.
The compound `COc1ccc(C(=O)/C=C/c2cn(C)c3ccccc23)c2c1C=CC(C)(C)O2` gave an IC50 of 2230 nM.
The compound `CCCOc1ccc(C(=O)/C=C/c2ccc3c(ccn3C)c2)c2c1C=CC(C)(C)O2` registered a half-inhibitory concentration (IC50) of 460 nM.
Next, `CC(C)Oc1ccc(C(=O)/C=C/c2ccc3c(ccn3C)c2)c2c1C=CC(C)(C)O2`: 780 nM; `COc1ccc(C(=O)/C=C/c2ccc3ccn(Cc4cccc(Br)c4)c3c2)c2c1C=CC(C)(C)O2`: more than 10000 nM; `COc1ccc(C(=O)/C=C/c2cn(CC(C)C)c3ccccc23)c2c1C=CC(C)(C)O2`: more than 10000 nM.
Regarding `COc1ccc(C(=O)/C=C/c2cccc3ccn(Cc4cccc(F)c4)c23)c2c1C=CC(C)(C)O2`, the IC50 is more than 10000 nM.
Compound `COc1ccc(C(=O)/C=C/c2cccc3c2ccn3C)c2c1C=CC(C)(C)O2` yielded a concentration for half-maximal inhibition (IC50) of 2750 nM.
The result for `COc1ccc(C(=O)/C=C/c2ccc3ccn(C)c3c2)c2c1C=CC(C)(C)O2` reads 8850 nM.
For the compound `CC(C)COc1ccc(C(=O)/C=C/c2ccc3c(ccn3C)c2)c2c1C=CC(C)(C)O2`, inhibition was half-maximal at 970 nM (IC50).
Regarding `COCn1cc(/C=C/C(=O)c2ccc(OC)c3c2OC(C)(C)C=C3)c2ccccc21`, it took 4700 nM to reach half-maximal inhibition (IC50). This IC50 lies about 4.8-fold higher than the previous one.
`COc1ccc(C(=O)/C=C/c2cccc3c2ccn3Cc2cccc(F)c2)c2c1C=CC(C)(C)O2` gave a concentration for half-maximal inhibition (IC50) of more than 10000 nM.
`COc1ccc(C(=O)/C=C/c2cn(Cc3ccc(Cl)cc3)c3ccccc23)c2c1C=CC(C)(C)O2` showed an IC50 of more than 10000 nM.
Regarding `CCCCC(=O)Oc1ccc(C(=O)/C=C/c2ccc3c(ccn3C)c2)c2c1C=CC(C)(C)O2`, the midpoint of inhibition, the IC50, lay at 920 nM.
As to `COc1cccc(S(=O)(=O)Oc2ccc(C(=O)/C=C/c3ccc4c(ccn4C)c3)c3c2C=CC(C)(C)O3)c1`, the IC50 was found to be 750 nM.
`COc1ccc(C(=O)/C=C/c2cn(Cc3ccc(F)cc3)c3ccccc23)c2c1C=CC(C)(C)O2`: the IC50 was more than 10000 nM.
On to `COc1ccc(C(=O)/C=C/c2ccc3c(ccn3C)c2)c2c1C=CC(C)(C)O2`, for which the IC50 was found to be 840 nM.
Next, `CC(=O)Oc1ccc(C(=O)/C=C/c2ccc3c(ccn3C)c2)c2c1C=CC(C)(C)O2`: 520 nM; `COc1ccc(C(=O)/C=C/c2cn(Cc3ccccc3Cl)c3ccccc23)c2c1C=CC(C)(C)O2`: 1940 nM.
Regarding `Cc1ccc(S(=O)(=O)Oc2ccc(C(=O)/C=C/c3ccc4c(ccn4C)c3)c3c2C=CC(C)(C)O3)cc1`, the IC50 worked out at 860 nM.
Consider `CC(C)C(=O)Oc1ccc(C(=O)/C=C/c2ccc3c(ccn3C)c2)c2c1C=CC(C)(C)O2`, for which half-maximal inhibition (IC50) was put at 370 nM.
Regarding `CCn1ccc2c(/C=C/C(=O)c3ccc(OC)c4c3OC(C)(C)C=C4)cccc21`, inhibition was half-maximal at 5540 nM (IC50).
Compound `COc1ccc(C(=O)/C=C/c2cn(Cc3ccccc3Br)c3ccccc23)c2c1C=CC(C)(C)O2` showed an IC50 of more than 10000 nM.
The compound `COc1ccc(C(=O)/C=C/c2cn(Cc3ccc(Br)cc3)c3ccccc23)c2c1C=CC(C)(C)O2` registered an IC50 of more than 10000 nM.

The values are drawn from ChEMBL document CHEMBL3232988, “Design, synthesis and biological evaluation of a series of pyrano chalcone derivatives containing indole moiety as novel anti-tubulin agents” (Bioorg Med Chem, 2014).
